Measurements reported in the EternaBench riboswitch data.

System: MS2 coat protein
Assay: apparent Kd, MS2 coat protein; higher = weaker binding; RNA-MaP array; FMN 200 µM where present
Outline: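 Apparent Kd: the median of filtered binding-curve fits from single clusters. Designs were transcribed on Illumina sequencing-chip clusters by stalled E. coli RNA polymerase and titrated with SNAP-549-labelled MS2 coat protein from 0.7 or 1.5 nM, doubling to 3 µM, in 100 mM Tris-HCl pH 7.5, 80 mM KCl, 4 mM MgCl2, BSA, DTT, yeast tRNA and Tween-20. Each series ran without and then with constant ligand, and green signal was normalised to red-channel RNA signal and control-cluster median Fmax.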

[1] = designed as: ON switch for flavin mononucleotide, no ligand
[2] = ligand present: flavin mononucleotide, designed as: ON switch for flavin mononucleotide
[3] = designed as: OFF switch for flavin mononucleotide, no ligand
[4] = ligand present: flavin mononucleotide, designed as: OFF switch for flavin mononucleotide

Sequence | apparent Kd [1] [nM] | apparent Kd [2] [nM] | apparent Kd [3] [nM] | apparent Kd [4] [nM]
GCAAUAGCAUGAGGAUAUGUUGGAGUUUAGACAGCAGAAGGCAUGUCAUAAGACAUGAGGAUCACCCAUGUAGUUACAAUGGCA | 22.6 | 11.5 |  | 
GUCAGCUCGUGAGGAUAUACAUGUGCUGGAAACAGCACUAAUUAAUUCACAUGAGGAUCACCCAUGUAGAAGGCACGAGCUGAU |  |  | 16.2 | 17.8
AAUCCACAUGAGGAUCACCCAUGUCAGGAUAUACGCAUCGGACCGAUCGGCUGUUUGGGUAGAAGGGACGUGCA |  |  | 16 | 16.1
AAAAAGGCAGGAUAUACAAAACAGGGAAACCUGAAAAGGAAACAUGAGGAUCACCCAUGUAGAAGGGCCAAGAA |  |  | 24.9 | 35.3
CGAAGUAGCACAGGAUAUCAUACAUGAGGAUCACCCAUGUCAAGAAACAAAUGAGAAGGGUGCAGGCGGUGUUGGAGCUGUUGC | 99.4 | 14.1 |  | 
GGAAAGUGAGGAUAUGGUAAUUUAAUUAUUAAUUAAUUAAUCCAGAAGGCACAUGAGGAUCACCCAUGUAAAUG |  |  | 35.9 | 61.5
UCCUACAUCGGAGGAUAUCAUGUGUAAACAUGAGGAUCACCCAUGUCGUACGAGAGUACGGAGAUUGAGAAGGCCGAUGUAGGU | 96 | 17.2 |  | 
AUAUAUAUCCAGAAGGUGCCAGCGAGAGCUGCACAUGAGGAUCACCCAUGUUGUCGGUGACGACGCAAGGAUAUGGAUAUAUAU | 28.2 | 7.43 |  | 
GGACGUCACAUCUACAUGAGGAUCACCCAUGUCGAAAGACAUGAGGAUAUGCAUCCUAAUUGGAUGCAGAAGGCAUGGACGUCC | 667 | 69.7 |  | 
GUGGUGGGUUGAGGAUAUUGGUUGUUGUUGUCCCACAUGAGGAUCACCCAUGUGGGUUGUGGUUUUGAGAAGGUUGGUUGCUGG | 18.3 | 15.5 |  | 
GUAGCUAUUAAAGGAUAUUCAUACCGGAAACGGACAUGAGGAUCACCCAUGUGGCGAAAGCCUUGGGAGAAGGUUAUUAGCUAC | 378 | 15.6 |  | 
AGCUGUGGCCGAGGAUAUACAUCCUUUAUAACCGAUGAAUAUCAUCGGACAUGAGGAUCACCCAUGUAGAAGGCGGUCUCAGCA |  |  | 149 | 750
GGGAACAUCGGAGGAUAUCAUGUAAAUACAUGAGGAUCACCCAUGUCGAUGGAGACAUCGGAGAUUGAGAAGGCCGAUGUACCG | 173 | 9.66 |  | 
AACAUCCAAGCGCCCGGGUGGAGGAGAAGGCGGACAUGAGGAUCACCCAUGUGCAGCCACAAGUCCGAGGAUAUCCUUUGUGUU |  |  | 10.6 | 20.2
AUUUGAAAGUCAGGAUAUGGUAGAUUAUUCUUAUCAGAAGGGAUUAUUAUACUCAAGUACAUGAGGAUCACCCAUGUUAAAUCA | 22.6 | 13 |  | 
UUCUGGCUAGGAUAUACAGUGUCCACGAGUUAGUUGCCCUAACAUGAGGAUCACCCAUGUAGAAGGAGCGAGAA |  |  | 48.2 | 83.7
AGCCUAGCAGGAUAUGCCCGGGAUAACAUGAGGAUCACCCAUGUGACUGAUUGAUAUCCUGCAGAAGGGCUAGGGA |  |  | 24.4 | 122
AACUCGUUAGGAUAUACCGCCAACGAUACCUCGUGAAACAUACAUGAGGAUCACCCAUGUAGAAGGAGCGAGCA |  |  | 16.9 | 23.3
UGGUUGGGAGGAUAUCCAAUAUAUGACAUGAGGAUCACCCAUGUUUCCACUCGUACCUCCGGAGAAGGCCCUUCCC |  |  | 21.7 | 20.7
GGAUUACAUGAGGAUCACCCAUGUGAGGAUAUCGAUGUCCAGUAGGGCGUGCGGGACUCGAGAAGGCACUUGGA |  |  | 47.5 | 177
UCCAUCCCUGUGAGGAUAUCGUCCGUUUUUUGUUCCGAGAAGGCACAUGAGGAUCACCCAUGUUUUUUGUUUUU |  |  | 29.4 | 58.8
UCGAUAAGGAGAGGAUAUGGACAUGAGGAUCACCCAUGUACAUGGGAAUAUAUACUGAAUUUUUACUAGAAGGCUUACAUAAUU |  |  | 16.4 | 14.8
AGCAUGUGAGGAUAUGCGGACUCCGGUAAAUCUGGAAUCCAGUAGAAGGCACAUGAGGAUCACCCAUGUGAUAA |  |  | 68.2 | 55.9
UUCAGCUCGUGAGGAUAUACAACACUGCUUCGGCAGUGUAUUAAGAUCACAUGAGGAUCACCCAUGUAGAAGGCACGAGCUGAU |  |  | 14.8 | 290
GCACUGGAUGUAGGAUAUCAGGACGAUAAGUCCUGAGAAGGACAUGAGGAUCACCCAUGUAACUCAUAACCAGUGCAUAAUAUA |  |  | 15 | 24.8
ACGUUAAAAGGAUAUACAUGAGGAUCACCCAUGUUGUUCGAACCGGUAAACCCUCUAUGUAGAAGGUUUGGCGC |  |  | 16 | 17.9
UAAAUUUUGUAAGGAUAUACACGAGAUUCAAGUGUAGAAGGUACUUACAUGAGGAUCACCCAUGUAUACAUGGAUAAUAGAUAU | 436 | 141 |  | 
GUUUACGUGGAAGGAUAUACAUUUGACAUCCUGAUGCGCGCAAUACCCACAUGAGGAUCACCCAUGUAGAAGGUCUGCGAAAGA |  |  | 14.7 | 18.4

Sequence | apparent Kd [1] [nM] | apparent Kd [2] [nM] | apparent Kd [3] [nM] | apparent Kd [4] [nM]
GUCAGCUCGUGAGGAUAUACAUGUGCUGGAUACAGCACUAUUAAGUUCACAUGAGGAUCACCCAUGUAGAAGGCACGAGCUGAU |  |  | 15.8 | 20.4
GCCCUUCGAGGAUAUACAUGAGGAUCACCCAUGUCCGGAGUUCCGAGGCGGCCCAUAUGUAGAAGGCGAACUUU |  |  | 43.4 | 67
GUCGGAAACGACAAAAGUAGCAUAGGAGAAGGUCCAUUAAACAUGAGGAUCACCCAUGUAAUUGGGAAGGAUAUCCUAUGCUAC | 9.27 | 5.84 |  | 
UGACCACAUGAGGAUCACCCAUGUGAGGAUAUCAGAAUACGGCAUCGGGCCGUACUUUUGAGAAGGCACAUAAA |  |  | 24.1 | 65.2
CGCACUGAUAGAGGAUAUGUUUAACAUGAGGAUCACCCAUGUGUACAAGUAUCAAUAUUUAUGUAACAGAAGGCUAUUAGUGCG |  |  | 5.77 | 5.47
GGCCUGUGAGGAUAUUAGUAGUAGUCAGAAUAGACUAUUACUGAGAAGGUACAUGAGGAUCACCCAUGUUGGCC |  |  | 19.4 | 15.9
UUGGACGCCGUAGGAUAUGUAGGAUAUUCCUACAUGAGGAUCACCCAUGUUGACAUGGAAGAAGGACAGAAGGACGAUGUCCAU | 277 | 4.78 |  | 
AUGGUUCACUCAGGAUAUGUAUCACCUCGUUACCAACAUGAGGAUCACCCAUGUCCGUGGCUCGGACAGAAGGGAGAAGAACCG | 581 | 232 |  | 
ACUUGUAAGUAGAAGGCAGUCAUUAUAUUAAUCAUGUAGACAUGAGGAUCACCCAUGUAGAGUACUGAGGAUAUACAUCGAUAG |  |  | 12.5 | 9.85
GGGCUCGGAGGAUAUACAUGAGGAUCACCCAUGUACUCGGGCUCUAUUGGGCUCGGGUGUAGAAGGUCGGGCUC |  |  | 14.9 | 14.6
UGUAGGAGCAGAGGAUAUUACAUGAGGAUCACCCAUGUAUGAACCAAUAGCUGGAAACAGCAAUGUAAGAAGGCUGCUCCGACA |  |  | 12.2 | 187
GGAUUUUACUAGUUUUCUAUACAUGAGGAUCACCCAUGUUUUUAGGAUAUCAGCGUGAAACACGCUGAGAAGGAAGAACAAUCC |  |  | 15.4 | 18.5
GAUGAGAGAGGAUAUACAUGAGGAUCACCCAUGUAAUUUUCGGACAUGGAAGCCUGAUGUAGAAGGCUCGCAUG |  |  | 78.5 | 38.6
AUAUAGCGAGGAUAUACAUGAGGAUCACCCAUGUGGUAGUAGAUACGGUAGGGCUAGUGUAGAAGGUGUUAUGA |  |  | 139 | 87.9
UCACGGGAUUGAGGAUAUAUAUUAAUUUUUUUUAUAGAAGGCAAAUUGUUAGAUUAUUCACUAUACAUGAGGAUCACCCAUGUU |  |  | 29.3 | 26.6
AUUUAUUUACAGAAGGAGUAUGAUAAUGUUUUACUAGGAUAUGUAUACAUGAGGAUCACCCAUGUUAUUAUAGGUUUUUUAUGU |  |  | 10.3 | 7.08
GUAUUGUGAGGAUAUCCAAUAUAUGACAUGAGGAUCACCCAUGUUUCCACUCGUACCUCCGGAGAAGGCACAGUUU |  |  | 28.3 | 24.3
ACAUUAGAAGAGAAGGUUCAUACUAUUAUCAACAUACAUGAGGAUCACCCAUGUUGGUGAUUAAGAAAGGAUAUUUAUAACACU |  |  | 23.1 | 20.6
GUCAGCUCCUGAGGAUAUACAACACUGCUUCGGCAGUGUAUUAAGAUCACAUGAGGAUCACCCAUGUAGAAGGCACGAGCUGAU |  |  | 12.1 | 156
UUGGUUGUCGUAGGAUAUGUAGGAUAUUCCUACAUGAGGAUCACCCAUGUUCGCAUGGAAGAAGGACAGAAGGACGAUGACCAC | 850 | 9.19 |  | 
CGUCCACAUGAGGAUCACCCAUGUGAGGAUAUCGAUGUCCCAGGGCGGGUGCGGGACUCGAGAAGGCGCUAGGU |  |  | 23.3 | 29
GGUGGUCUUGUGAGGAUAUGGUUGGAUGCAUAUGAUCAGAAGGCACAUGAGGAUCACCCAUGUGGAAUACCACU |  |  | 37.3 | 234
CCUCAGUCAGGAUAUAUCGCACCCAUGAAGUACAUAGGUUCAUAGAAGGGACAUGAGGAUCACCCAUGUCUAGA |  |  | 22 | 57
UCCGUAAUUCUGAGCUUCGCGAUGAGAAGGGUAGAGGCUGGGUCCUACAUGAGGAUCACCCAUGUACAGGAUAUCAUUGCACGA |  |  | 14.1 | 30.3
UCCUGAUUGAGAGGUAGGAGUGGUAGAAGGCGACCGGUGCCAGAUGACAUGAGGAUCACCCAUGUCGAGGAUAUACCACAGAAU |  |  | 6.96 | 13.1
CGCUACUACCAGAAGGACAUGAGGAUCACCCAUGUAGGAUAUGGGUUACAAGUACCAGUGUAAAGAAACUACGCUACGUUUGCG | 47.2 | 7.79 |  | 
GCAUCCAAAGUGAGGAUAUACCUCUGGAUACAGAGGUAGAAGGCACAUGAGGAUCACCCAUGUUACUAGGAUGC |  |  | 12.9 | 17
